For test [1], the system named is HCT-116. Kind of test: Antiproliferative activity against human HCT116 cells after 24 hrs by MTT assay. It counts as functional, cell-based. The settings on record: HCT-116, 24 h.
Test [2] concerns HCT-116. Kind of test: Antiproliferative activity against human HCT116 cells after 72 hrs by MTT assay. It counts as functional, cell-based. The settings on record: HCT-116, 72 h. (In general: Tetrazolium dyes change colour on reduction, which living cells bring about.)
Test [3] addresses T1, Histone deacetylase (Homo sapiens) (UniProt Q13547+O15379+Q9UBN7+Q92769+Q9UQL6+Q8WUI4+Q9BY41+Q96DB2+P56524+Q9UKV0+Q969S8). Description: Inhibition of HDAC in human HCT116 cells assessed as reduction in acetyl-histone-H4 levels at 10 uM after 24 hrs by Western blot analysis relative to control. It counts as cell-based. The essentials: (§1)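 HCT116 cells were treated 24 h at 10 µM, with DMSO vehicle as control. Total lysates (protein by Bradford against a BSA standard, ~30 µg loaded) were run on 15% SDS-PAGE under reducing conditions and transferred to nitrocellulose. Membranes were blocked in 5% milk, then probed with anti-acetyl-histone H3 or H4, with GAPDH as loading control. Detection by HRP secondary and ECL. Three experiments.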

The target of test [4] is T2, Protein deacetylase HDAC6 (Homo sapiens) (UniProt Q9UBN7).
T2 sequence (whole entry): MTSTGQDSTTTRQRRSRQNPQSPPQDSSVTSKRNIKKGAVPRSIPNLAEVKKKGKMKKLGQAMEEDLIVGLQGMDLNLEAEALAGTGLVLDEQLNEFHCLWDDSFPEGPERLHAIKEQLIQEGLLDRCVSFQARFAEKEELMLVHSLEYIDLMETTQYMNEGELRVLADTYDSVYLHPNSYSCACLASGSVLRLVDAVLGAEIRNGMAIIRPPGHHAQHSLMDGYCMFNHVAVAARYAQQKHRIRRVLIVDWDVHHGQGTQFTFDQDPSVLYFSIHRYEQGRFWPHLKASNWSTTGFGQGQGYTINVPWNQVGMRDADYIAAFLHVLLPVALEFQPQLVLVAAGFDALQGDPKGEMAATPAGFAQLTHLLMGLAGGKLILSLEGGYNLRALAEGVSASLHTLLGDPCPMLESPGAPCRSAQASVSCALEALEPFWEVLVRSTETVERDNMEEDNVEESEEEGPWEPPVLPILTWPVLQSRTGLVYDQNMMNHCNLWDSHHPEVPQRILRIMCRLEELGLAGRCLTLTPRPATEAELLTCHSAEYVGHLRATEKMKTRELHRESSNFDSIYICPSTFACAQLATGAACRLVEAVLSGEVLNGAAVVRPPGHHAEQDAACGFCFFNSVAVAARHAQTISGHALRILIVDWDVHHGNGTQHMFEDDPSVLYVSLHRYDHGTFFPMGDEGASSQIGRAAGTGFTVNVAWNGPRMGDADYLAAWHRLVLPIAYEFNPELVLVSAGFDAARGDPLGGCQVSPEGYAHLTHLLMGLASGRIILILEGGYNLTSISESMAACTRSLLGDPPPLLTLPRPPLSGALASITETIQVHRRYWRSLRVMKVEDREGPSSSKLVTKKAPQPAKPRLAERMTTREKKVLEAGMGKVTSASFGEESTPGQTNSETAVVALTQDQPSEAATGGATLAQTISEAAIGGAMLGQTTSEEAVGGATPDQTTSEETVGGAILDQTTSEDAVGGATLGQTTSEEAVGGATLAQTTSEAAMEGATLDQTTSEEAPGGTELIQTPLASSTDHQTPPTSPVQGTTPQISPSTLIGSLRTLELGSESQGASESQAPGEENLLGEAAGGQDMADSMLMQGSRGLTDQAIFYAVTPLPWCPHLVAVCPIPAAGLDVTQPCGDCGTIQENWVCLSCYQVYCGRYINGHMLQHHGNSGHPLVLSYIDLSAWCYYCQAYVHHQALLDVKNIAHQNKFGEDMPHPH
Kind of test: Inhibition of full-length recombinant HDAC6 (unknown origin) expressed in baculovirus infected Sf9 insect cells measured every 5 mins by fluorescence assay.

The target of test [5] is Histone deacetylase 2 (Homo sapiens) (UniProt Q92769). Description: Inhibition of full-length human recombinant HDAC2 expressed in baculovirus infected Sf9 insect cells preincubated for 16 hrs measured every 5 mins by fluorescence assay.
Test [6] deals with T3, Histone deacetylase 8 (Homo sapiens) (UniProt Q9BY41).
T3 sequence (whole entry): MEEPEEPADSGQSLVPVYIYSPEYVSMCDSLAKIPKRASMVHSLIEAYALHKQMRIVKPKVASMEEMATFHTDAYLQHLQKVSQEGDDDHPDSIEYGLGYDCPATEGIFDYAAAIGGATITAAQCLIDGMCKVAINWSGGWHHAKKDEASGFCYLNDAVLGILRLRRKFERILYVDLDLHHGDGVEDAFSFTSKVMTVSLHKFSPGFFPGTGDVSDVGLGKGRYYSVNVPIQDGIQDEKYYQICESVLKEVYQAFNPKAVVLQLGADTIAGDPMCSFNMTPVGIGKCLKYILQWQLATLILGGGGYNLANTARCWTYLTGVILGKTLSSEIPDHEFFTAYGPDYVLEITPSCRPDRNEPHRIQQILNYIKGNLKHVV
Description: Inhibition of human full-length recombinant C-termianl His-tagged HDAC8 expressed in baculovirus infected Sf9 insect cells measured every 5 mins by fluorescence assay.

Test [7] concerns the target Histone deacetylase 1 (Homo sapiens) (UniProt Q13547). Kind of test: Inhibition of full-length recombinant HDAC1 (unknown origin) expressed in baculovirus infected Sf9 insect cells measured every 5 mins by fluorescence assay.
Test [8] concerns HCT-116. Kind of test: Antiproliferative activity against human HCT116 cells after 48 hrs by MTT assay. The test is classed as functional, cell-based. The settings on record: HCT-116, 48 h.
The target of test [9] is Histone deacetylase 1 (Homo sapiens) (UniProt Q13547). Description: Inhibition of full-length recombinant HDAC1 (unknown origin) expressed in baculovirus infected Sf9 insect cells preincubated for 16 hrs measured every 5 mins by fluorescence assay.
The target of test [10] is T4, Histone deacetylase 3/Nuclear receptor corepressor 2 (HDAC3/NCoR2) (Homo sapiens) (UniProt O15379+Q9Y618). Description: Inhibition of human full length C-terminal His-tagged HDAC3/N-terminal GST-tagged human NCOR2 (395 to 489 residues) co-expressed in baculovirus infected Sf9 insect cells measured every 5 mins by fluorescence assay.
Test [11] addresses T1, Histone deacetylase (Homo sapiens). Description: Inhibition of HDAC in human HCT116 cells assessed as reduction in acetyl-histone-H3 levels at 10 uM after 24 hrs by Western blot analysis relative to control. It counts as cell-based. The essentials: as §1
On the technique in general: Immunoblotting shows a protein as a band on a membrane.

The target of test [12] is T4, Histone deacetylase 3/Nuclear receptor corepressor 2 (HDAC3/NCoR2) (Homo sapiens). Description: Inhibition of human full length C-terminal His-tagged HDAC3/N-terminal GST-tagged human NCOR2 (395 to 489 residues) co-expressed in baculovirus infected Sf9 insect cells preincubated for 16 hrs measured every 5 mins by fluorescence assay.

From ChEMBL document CHEMBL4177655, “Synthesis and biological evaluation of Santacruzamate-A based analogues” (Bioorg Med Chem, 2017) come the findings set out here.

The structures appear in SMILES notation. Active and inactive are the calls of the source. No cut-off for these calls is given here.

Chain of Histone deacetylase 1 (Homo sapiens) (Q13547 whole entry, the tested form may be a part): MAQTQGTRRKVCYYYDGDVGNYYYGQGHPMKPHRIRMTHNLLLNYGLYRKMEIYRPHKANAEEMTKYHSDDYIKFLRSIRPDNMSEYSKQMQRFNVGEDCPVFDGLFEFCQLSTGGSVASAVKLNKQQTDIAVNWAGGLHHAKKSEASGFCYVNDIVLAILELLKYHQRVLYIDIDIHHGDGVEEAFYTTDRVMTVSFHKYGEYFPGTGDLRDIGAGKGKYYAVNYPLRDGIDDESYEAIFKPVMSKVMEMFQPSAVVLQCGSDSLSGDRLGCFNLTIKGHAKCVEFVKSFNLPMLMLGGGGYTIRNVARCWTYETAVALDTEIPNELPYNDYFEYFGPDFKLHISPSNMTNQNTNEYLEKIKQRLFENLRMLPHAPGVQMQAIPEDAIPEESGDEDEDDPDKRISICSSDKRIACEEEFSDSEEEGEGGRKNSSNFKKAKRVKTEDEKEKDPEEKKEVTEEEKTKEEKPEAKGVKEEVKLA
Chain of Histone deacetylase 2 (Homo sapiens) (Q92769 whole entry): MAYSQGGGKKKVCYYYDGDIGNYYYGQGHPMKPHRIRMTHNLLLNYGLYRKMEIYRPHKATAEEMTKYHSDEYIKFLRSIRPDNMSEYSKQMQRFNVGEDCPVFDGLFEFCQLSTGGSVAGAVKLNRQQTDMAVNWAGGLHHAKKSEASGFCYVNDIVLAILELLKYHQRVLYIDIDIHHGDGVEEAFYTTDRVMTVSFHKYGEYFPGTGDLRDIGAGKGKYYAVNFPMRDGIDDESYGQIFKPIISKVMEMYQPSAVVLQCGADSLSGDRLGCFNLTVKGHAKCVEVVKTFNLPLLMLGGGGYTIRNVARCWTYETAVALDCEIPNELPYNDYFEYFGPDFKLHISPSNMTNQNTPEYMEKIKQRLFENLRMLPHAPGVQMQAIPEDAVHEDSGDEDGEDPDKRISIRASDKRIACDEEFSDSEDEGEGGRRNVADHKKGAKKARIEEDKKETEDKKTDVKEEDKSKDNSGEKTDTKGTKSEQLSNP

By IC50 is commonly meant the concentration that inhibits the measured activity by half. Read a high IC50 as weaker potency in that assay. On to `CCOC(=O)NCCCC(=O)NCc1ccccc1`, for which the values for the IC50 in the test on HCT-116 [1] and in the test with HCT-116 [2] were over 50 µM and 0.615 µM, respectively.
`O=C(CCCNC(=O)C(=O)O)NCCc1c[nH]c2ccccc12` gave an IC50 in the test with HCT-116 [1] of under 50 µM.
As for `CCOC(=O)NCCCC(=O)NCCc1cccc(O)c1`, the inhibition entry in test [3], in test [4], in test [5], in [6], in test [7] and in test [9] was “inactive” in each case. Moreover, the inhibition result in [10], in test [11] and in test [12] was “inactive” each time. Also, the half-maximal inhibitory concentration (IC50) with HCT-116 [1] is over 50 µM; in the test with HCT-116 [2] it was 1 to 5 µM; with HCT-116 [8] it was 0.476 µM.
With `CCOC(=O)NCCCC(=O)NCCCc1ccccc1`, the IC50 in the test on HCT-116 [1], in the test with HCT-116 [2] and in the test with HCT-116 [8] was over 50 µM in each case.
In the test with HCT-116 [1], `O=C(CCCNC(=O)C(=O)O)NCCCc1ccccc1` displayed a concentration for half-maximal inhibition (IC50) of over 50 µM.
The same measure, in the same setting: the figure for `O=C(CCCNC(=O)C(=O)O)NCCc1cccc(F)c1` is over 50 µM.
In the case of `O=C(CCCNC(=O)C(=O)O)Nc1ccccc1`, the inhibition entry in test [3] and in test [11] was “inactive” throughout. For the same compound, the IC50 in the test with HCT-116 [1] was 0.814 µM; in the test on HCT-116 [8], over 50 µM.
Take `CCOC(=O)NCCCC(=O)NCCc1ccccc1`: the inhibition result in [4], in test [5], in test [6], in test [7], in [9] and in test [10] was “inactive” in each case. In addition, the inhibition entry in [12] is “inactive”. The IC50 in the test on HCT-116 [1], in the test with HCT-116 [2] and with HCT-116 [8] was over 50 µM throughout.
For the compound `O=C(CCCNC(=O)C(=O)O)NCCc1ccccc1`, the IC50 in the test on HCT-116 [1] and in the test with HCT-116 [8] was over 50 µM throughout.
Turning to `O=C(CCCNC(=O)C(=O)O)NCCc1cccc(O)c1`, the IC50 with HCT-116 [1] and in the test on HCT-116 [8] was over 50 µM each time.
`CCOC(=O)NCCCC(=O)NCCc1cccc(F)c1`: the IC50 in the test with HCT-116 [1] is over 50 µM; in the test with HCT-116 [2] it was 5 to 10 µM; in the test with HCT-116 [8], 0.825 µM.
